CAL PDZ FP-1: blocks peptide binding to the human CAL PDZ domain; Q9HD26; purified CAL PDZ, TMR-peptide fluorescence polarization, 1 h; inhibition, % at 24.9 µM; hit rate 0.92% among 300,000;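 active = mean inhibition of at least 30% with at least half of replicates also reaching 30%; inconclusive = no clear call, values can overlap the other calls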;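 note: 0% = DMSO neutral control and 100% = excess unlabeled competitor peptide PRC23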
CAL PDZ FP-2: human CAL PDZ-peptide interaction inhibition; Q9HD26; purified CAL PDZ, TMR-peptide fluorescence polarization, 1 h; inhibition, % at 20 µM; hit rate 0.02% among 330,000;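 active = highest replicate inhibition of at least 40%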;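 note: plate controls were DMSO neutral control wells for no effect and unlabeled competitor peptide control wells for full effect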
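Read-out basis: mP drop reported as inhibition | Assay system: Tagged CAL PDZ protein CerCALP, purified | Benchmarks: Unlabelled peptide for full inhibition, DMSO wells as neutral | Schedule: 1 h incubation at room temperature before polarization reading | Buffer or medium: Sodium phosphate/NaCl buffer pH 7.4 with TCEP, IgG, Thesit | Doses: Single point, 20 µM | Measured by: Fluorescence polarization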
A3A deaminase: blocks human APOBEC3A ssDNA deamination | inhibition, % at 20 µM | recombinant A3A, FAM/TAMRA ssDNA deamination fluorescence | P31941 | hit rate 0.41% among 330,000;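 active = at least 40% inhibition at 20 µM here, with at most 30% in a related deaminase screen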;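 note: plate controls were A3A with DMSO for no effect and wells lacking A3A enzyme for full effect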
Target sequence (P31941 whole entry, looked up): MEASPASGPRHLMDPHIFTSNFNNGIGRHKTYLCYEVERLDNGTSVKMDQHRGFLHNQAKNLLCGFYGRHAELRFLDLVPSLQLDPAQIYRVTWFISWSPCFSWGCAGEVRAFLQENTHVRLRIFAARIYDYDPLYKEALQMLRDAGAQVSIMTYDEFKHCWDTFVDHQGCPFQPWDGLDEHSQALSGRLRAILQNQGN
LANA DNA inh: KSHV C-LANA DNA binding inhibition. MBP-C-LANA/FAM-LBS DNA binding, fluorescence polarization. hit rate 0.078% among 340,000. inhibition, % at 9 µM;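 active = highest replicate inhibition at or above 60% at 9 µM, even if other replicates fall short; inactive = all replicates below 60% inhibition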;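 note: 0% = neutral control wells and 100% = 4 µM acridine orange control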
Keap1-Nrf2 PPI: inhibitors of human Keap1-Nrf2 protein-protein interaction; AID 504523; Keap1 Kelch-Nrf2 peptide fluorescence polarization, 1536-well; hit rate 0.15% among 340,000; inhibition, % at 9.4 µM; in the data active = inhibition above about 12%; inconclusive = no clear call, values can overlap the other calls; inactive = below about 7.3%;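 note: human Keap1 Kelch domain with fluorescein labeled Nrf2 9mer peptide probe; 0% = neutral control wells and 100% = peptide positive control; higher means more block of Keap1 binding to Nrf2 peptide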
A3G deaminase: APOBEC3G (human) deaminase inhibition | hit rate 0.28% among 330,000 | recombinant A3G, ssDNA deamination FAM/TAMRA fluorescence | Q9HC16 | inhibition, % at 20 µM;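 active = inhibition of at least 40% at 20 µM, with no more than 30% in the related APOBEC3A deaminase screen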;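 note: plate controls were DMSO wells with A3G for no effect and wells lacking A3G enzyme for full effect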
Target sequence (Q9HC16 whole entry, looked up): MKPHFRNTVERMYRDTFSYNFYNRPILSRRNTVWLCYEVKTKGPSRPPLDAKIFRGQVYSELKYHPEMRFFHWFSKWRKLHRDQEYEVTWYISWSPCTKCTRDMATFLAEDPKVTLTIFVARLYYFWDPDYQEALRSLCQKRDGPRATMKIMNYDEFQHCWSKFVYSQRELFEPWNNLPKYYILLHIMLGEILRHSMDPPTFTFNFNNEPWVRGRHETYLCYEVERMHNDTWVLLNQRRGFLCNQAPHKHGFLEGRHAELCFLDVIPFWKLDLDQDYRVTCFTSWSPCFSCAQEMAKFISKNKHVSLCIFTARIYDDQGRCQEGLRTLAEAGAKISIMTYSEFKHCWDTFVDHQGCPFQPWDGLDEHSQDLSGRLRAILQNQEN
Starred values were filed as active, the others as inactive; ? = inconclusive; . = no result given; + = active, no number. Compounds with a hit are over-represented: about 1.7% of the library has one in this group of screens.

SMILES	CAL PDZ FP-1	CAL PDZ FP-2	A3A deaminase	LANA DNA inh	Keap1-Nrf2 PPI	A3G deaminase
CCOC(=O)Cc1csc(NC(=O)/C=C/c2ccc(OC)cc2)n1	32*	-3	1	-1	-6	0
O=C(Nc1ccc2c(c1)OCO2)c1cc(-c2cccnc2)nc2ccccc12	40*	0	-2	1	-5	-7
CCCCCN1CSC(=S)N(Cc2ccccc2)C1	46*	0	-2	0	5	-1
Cc1cccc(NC(=O)CS(=O)(=O)c2c[nH]c3ccccc23)c1C	55*	-2	3	0	-1	-4
COc1ccc(CNC(=O)C[C@H]2C[C@H](C(=O)N3CCOCC3)[C@@]3(CCC4CCCC4)c4[nH]c5cc(CCC(=O)N(C)C)ccc5c4CCN3C2=O)cc1OC	51*	0	1	3	7	3
O=C(O)c1cccc(O)c1O	-5	0	1	4	-2	-4
O=C(CN1CCN(S(=O)(=O)c2ccc(F)cc2)CC1)Nc1ccc(Cl)cn1	1	0	-3	-2	-1	-6
CC(C)(CC(=O)O)CC(=O)Nc1ccc(Cl)c(Cl)c1	.	-1	-3	-54	1	-5
Cc1sc(NC(=O)CN2CCCC2)nc1-c1ccc2c(c1)CCN2C(=O)c1cccc(F)c1	165*	-2	-4	-1	-5	-15
CCOc1ccc(NC(=S)N(CCN2CCOCC2)Cc2cc3cc4c(cc3[nH]c2=O)OCO4)cc1	63*	0	-1	-1	-2	1
Cc1ccc(S(=O)(=O)NCCC(=O)N2CCCCCCC2)cc1C	-1	-3	-4	-1	-3	-12
C=CCc1ccccc1OCC(O)CN(CC)CC (centres undefined)	-2	-1	0	-2	-2	-5
CCOC(=O)NC(=O)/C(N=Nc1ccc(C(F)(F)F)cc1)=C(\C)O	45*	0	2	-2	-5	-2
CCOc1ccc(CN(C)C(=O)CNC(=O)C2CCCCC2)cc1OC	2	-1	2	1	-5	-2
CCOC(=O)N1CCC(Nc2c(Nc3ccc(F)cc3)c(=O)c2=O)CC1	59*	0	2	-1	-1	1
CC(C)(C)CC(=O)NCCCN1CCOCC1	37*	4	-5	.	.	0
Cc1ccc(S(=O)(=O)N2CCCN(C)CC2)cc1	4	.	-5	-4	0	-11
C=C1c2cccc(O)c2C(O)=C2C(=O)[C@]3(O)C(O)=C(C(N)=O)C(=O)[C@@H](N(C)C)[C@@H]3[C@@H](O)[C@H]12	11	1	98	75*	4	91
COc1ccc(CN2CCNC(=O)C2CC(=O)NC2CCCCCCC2)cc1OC (centres undefined)	55*	0	-2	1	2	-2
O=C(Nc1ccc(F)cc1F)C1CCCN1S(=O)(=O)c1cccc2nsnc12 (centres undefined)	-3	-1	2	-1	-2	4
Cc1nc2c(ncn2-c2ccccc2)c(=O)n1NC(=O)CN1CCN(C)CC1	1	0	-2	-1	-6	-7
CCCCOc1ccccc1N1CCN(CCCN2C(=O)C3CCCN3C2=O)CC1 (centres undefined)	32*	.	-3	1	-4	-8
Cc1ccccc1NC(=O)CN1C(=O)CSc2ccccc21	38*	0	0	0	1	-5
CC(C)N1CC(O)=C(c2nc3ccccc3[nH]2)C1=N	0	1	-1	0	-8	-1
N#C/C(=C\c1c(N2CCN(c3ccccc3)CC2)nc2ccccn2c1=O)S(=O)(=O)c1ccccc1	-1	-2	1	0	-1	0
SMILES	CAL PDZ FP-1	CAL PDZ FP-2	A3A deaminase	LANA DNA inh	Keap1-Nrf2 PPI	A3G deaminase
Cc1cc(C)c2c(=O)n(CC(=O)NCCCN3CCN(c4ccccc4F)CC3)sc2n1	.	.	-4	.	.	53*
CSCCC(C)N1CCC(Oc2ccc(C(=O)N3CCCC3)cc2)CC1 (centres undefined)	.	0	0	2	2	-4
COc1ccccc1C(=O)COC(=O)Cc1n[nH]c(=O)c2ccccc12	31*	-3	-3	0	-3	-10
COc1cccc(NC(=O)CN2C(=O)NC3(CCc4ccccc43)C2=O)c1 (centres undefined)	73*	-2	0	-1	-5	-8
O=C(COc1ccc(S(=O)(=O)Nc2ccc(Cl)cc2)cc1)N1CCOCC1	100*	-1	3	-1	-1	-5
CCN1CCN(C(CNS(=O)(=O)c2ccccc2)c2ccccc2)CC1 (centres undefined)	43*	0	-6	-2	-3	-7
S=C(Nc1ccccc1Cl)NC1CCC(NC(=S)Nc2ccccc2Cl)CC1 (centres undefined)	31*	0	0	-1	4	-1
Cc1ccc(O)c(-c2cc(-c3cccc(Br)c3)n[nH]2)c1	86*	0	-4	0	-2	-5
CCC(C)(C(=O)NC1CCCC1)N(C(=O)CC1NC(=O)NC1=O)c1c(C)n(C)n(-c2ccccc2)c1=O (centres undefined)	.	0	-3	-1	-1	-9
COc1ccc(CCn2c(=S)[nH]c3ccc(N4CCOCC4)cc3c2=O)cc1OC	128*	20	7	-1	1	1
CN(C)n1cnc2ccsc2c1=O	-4	0	-3	1	0	-3
CCN1C(=O)/C(=C\c2ccc(-c3cccc(C(=O)OC)c3)o2)SC1=Nc1ccc(C(=O)O)cc1	.	.	2	.	.	-4
CC(C)CCNC(=O)NC(=O)COC(=O)/C=C/c1cccc([N+](=O)[O-])c1	37*	6	1	-2	-3	-10
CCOC(=O)c1[nH]ncc1CN1CCN(Cc2ccccc2)C(CCO)C1 (centres undefined)	30*	-1	4	-1	-4	1
COc1ccc(C(=O)NC(=S)N2CCNC(=O)C2)cc1Br	-1	-2	3	2	2	-2
Cc1c(NS(=O)(=O)c2cc(C(=O)NCc3cccnc3)ccc2Cl)c(=O)n(-c2ccccc2)n1C	82*	0	-5	1	0	-5
O=c1cc(O)c2ccc(O)cc2o1	-2	1	-5	2	0	-10
COc1cc(NC(=O)CSc2nc3ccccc3cc2C)c(C(=O)O)cc1OC	-4	-1	-1	1	-4	-1
CC(=O)c1cccc(NS(=O)(=O)c2ccc(NC(=O)N3CCCCC3)cc2)c1	121*	-1	-1	-1	0	-8
CCN(CC)S(=O)(=O)c1ccc(N2CCCC2)c(NC(=O)C2CCCCC2)c1	40*	0	4	1	-2	-2
COCCCNC(=O)C1CC(=O)OC1c1ccc(OC)c(OC)c1 (centres undefined)	42*	1	4	1	4	2
COCCNc1oc(/C=C/c2ccccc2)nc1C#N	-4	-1	7	0	-5	2
Cc1onc(-c2c(F)cccc2Cl)c1C(=O)NCCc1ccncc1	-4	-3	-4	0	-1	-9
NC(=O)c1c(NC(=O)c2ccccc2F)sc2c1CCCC2	77*	2	-8	-1	-3	-1

High-throughput results (PubChem)
